From PubChem BioAssay
Mcl1 Bid PPI = disrupts binding of human Mcl-1 to Bid peptide; TR-FRET Mcl-1/Bid-Dy647 peptide binding, 1536-well; AID 1021; 220,000 compounds, 0.97% hits; inhibition, % at 21.7 µM;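 active = compounds that cut the binding signal by more than half at the single screening dose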;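 also: His-tagged Mcl-1 with europium anti-His antibody binding Bid BH3 peptide; 0% = Mcl-1 plus peptide wells and 100% = peptide-only wells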
Target sequence (Q07820 whole entry, looked up): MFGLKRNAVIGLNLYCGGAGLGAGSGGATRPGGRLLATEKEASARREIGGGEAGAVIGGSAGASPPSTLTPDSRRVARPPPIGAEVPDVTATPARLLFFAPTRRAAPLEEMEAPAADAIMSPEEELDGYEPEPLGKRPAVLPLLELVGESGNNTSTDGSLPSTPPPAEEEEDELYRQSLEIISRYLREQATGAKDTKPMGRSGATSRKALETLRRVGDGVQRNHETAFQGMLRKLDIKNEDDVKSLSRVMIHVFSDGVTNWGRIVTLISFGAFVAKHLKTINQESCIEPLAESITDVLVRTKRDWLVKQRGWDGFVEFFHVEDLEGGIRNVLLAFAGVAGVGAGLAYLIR
Arbovirus anti = blocks arbovirus infection; AID 1251; 200,000 compounds, 0.37% hits; inhibition, % at 10 µM; arbovirus infection cell-based antiviral screen; in the data active = inhibition above about 30%
Mcl1 Noxa PPI = disrupts binding of human Mcl-1 to Noxa peptide; 220,000 compounds, 1.5% hits; AID 1022; TR-FRET Mcl-1/Noxa peptide binding, 2 h; Q07820; inhibition, % at 21.7 µM;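 active = compounds that cut the protein-peptide binding signal by more than 50% relative to plate controls in a single-dose test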;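 also: His-tagged Mcl-1 with rhodamine Noxa BH3 peptide and terbium anti-His antibody; 0% = Mcl-1 plus Noxa peptide wells and 100% = peptide-only wells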
Bim-Mcl-1 = disrupts Bim peptide binding to human Mcl-1 | inhibition, % at 10 µM | Bead-based flow cytometry, Bim peptide-Mcl-1 binding | 190,000 compounds, 0.1% hits | AID 1009; in the data active = inhibition above about 40%;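 also: 0% = no compound tracer wells and 100% = peptide blocker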
Calb biofilm kill = mixture kills Candida albicans biofilm cells. C. albicans biofilm persisters + clotrimazole, fluorescence viability; primary screen in compound mixtures of four per well. inhibition, % at 7.6 µM. 120,000 compounds, 0.02% hits. AID 1242;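 active = inhibition above 30.3% in the primary screen of four-compound pools, then above 30% when the compound was retested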;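 also: compounds exposed to preformed 24 h biofilms for 48 h; 0% = untreated biofilm control and 100% = clotrimazole plus chlorhexidine kill blank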
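System: C. albicans CAF4-2 wild-type biofilms; Medium: RPMI/MOPS medium, pH 7.0; Reagent: Clotrimazole, 50 µg/mL; Times: biofilm formation 24 h, compound exposure 48 h, 37 °C; Detection: 2-h Alamar Blue fluorescence, 535/590 nm excitation/emission; Evaluation: percent inhibition of biofilm viability.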
m-calpain inh = calpain II (pig) inhibition; purified calpain II, fluorogenic peptide substrate, 30 min; inhibition, % at 16 µM; 220,000 compounds, 0.37% hits;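 active = inhibition above about 50%, limit read from the data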
Starred values were filed as active, the others as inactive; i = inactive; · = no result shown; ! = not confirmed by another sample. An excerpt weighted towards active compounds, which were near 2.8% of everything screened.

SMILES	Mcl1 Bid PPI	Arbovirus anti	Mcl1 Noxa PPI	Bim-Mcl-1	Calb biofilm kill	m-calpain inh
CC(=O)Oc1ccc(C(=O)Nc2cccc(-c3nnc(-c4ccco4)o3)c2)cc1	-11.2	·	5.8	·	14.9	-0.4
Cc1nccn1-c1ccc(C=O)cc1	-32.6	-2.9	-5.1	-1.0	-3.7	-22.5
C=C(C)CN(CC)C(=O)CSc1nc(O)cc(=O)n1C1CCCC1	-45.6	30.1*	17.8	0.0	17.8	-18.5
N=c1c(C(=O)NCc2ccc(F)cc2)cc2c(=O)n3ccccc3nc2n1Cc1cccnc1	20.5	-10.7	74.5*	0.0	·	i
CCC1CCCCN1C(=O)COc1c(Br)cc(Br)c2cccnc12 (stereo not drawn)	-10.0	-8.4	0.6	4.0	-5.0	40.2
O=C(OCC(=O)c1ccc(Cl)s1)c1ccccn1	-34.4	-5.7	-9.8	-8.0	8.1	-8.6
OCCN1CCN(CCCN2c3ccccc3Sc3ccc(C(F)(F)F)cc32)CC1	35.9	-44.3	50.2	-3.0	16.2	-41.8
CC(=O)Nc1nnc(Cc2c[nH]c3ccccc23)s1	-21.5	-9.6	9.2	-1.0	7.2	-22.7
C/C(=N\Nc1cc(C)nc(-c2ccccc2O)n1)c1ccccc1	-22.8	1.3	5.1	3.0	7.2	-23.6
Cc1nn(Cc2ccc(Cl)cc2)c(C)c1NC(=O)CSc1nc2c(c(C(F)(F)F)n1)CCc1ccccc1-2	41.7	-6.6	-9.6	0.0	·	-56.4
Cc1ccsc1/C=C(\C#N)C(=O)NC1CCS(=O)(=O)C1 (stereo not drawn)	-6.8	9.0	-1.1	1.0	9.2	3.3
CC(C)(C)C(=O)/C=c1\s/c(=C\c2ccc(-c3ccc([N+](=O)[O-])cc3)o2)c(=O)n1CC(=O)NC(N)=O	-6.5	-6.0	27.5	-17.0	8.0	-241.9
CCOCCCNC(=O)C(c1ccc(OC)cc1)N(Cc1cccs1)C(=O)c1ccccn1 (stereo not drawn)	-27.2	-6.4	-35.9	0.0	17.2	10.9
CN(/N=C/c1ccc([N+](=O)[O-])o1)c1ccccc1	-40.2	-1.2	-6.7	-4.0	22.7	32.8
COc1cc(OC)c(C2=Nc3ccc(Br)cc3C(c3ccccc3)N2CC(=O)NN)cc1OC (stereo not drawn)	3.2	-6.0	14.6	-2.0	15.7	23.0
C=CCOc1c2ccc(C(=O)NCc3ccccc3OC)cc2nn1C	63.6*	2.4	9.9	0.0	·	-437.8
CCOC(=O)Cc1csc(NC(=O)Cc2ccc(Cl)cc2)n1	55.1*	·	2.3	·	20.7	21.3
O=C(NCC1CCCO1)c1ccc2c(=O)n(-c3ccc(F)cc3)c(=S)[nH]c2c1 (stereo not drawn)	-48.8	-2.8	-11.6	48.0*	17.5	7.0
O=C(O)c1ccccc1NS(=O)(=O)c1ccccc1C(F)(F)F	-4.9	6.2	53.1*	-2.0	·	18.0
O=C(/C=C/c1ccco1)Nc1cccc(NC(=O)/C=C/c2ccco2)n1	-66.7	7.0	71.8*	-3.0	10.6	-55.4
Cc1ccccc1OCc1n(CC(=O)OC2CC(C)CCC2C(C)C)c2ccccc2[n+]1C (stereo not drawn)	-2.1	-33.5	-10.0	-4.0	34.3*!	-28.9
CCNC(=O)/C(C#N)=C/c1c(N(Cc2ccccc2)Cc2ccccc2)nc2ccccn2c1=O	11.2	-32.2	27.8	-4.0	11.5	22.2
O=C(COC(=O)c1ccc([N+](=O)[O-])s1)Nc1ncc(C(F)(F)F)cc1Cl	-7.7	0.7	24.5	-3.0	14.2	-31.6
CCSc1nnc2c(n1)OC(c1ccc(C(=O)O)cc1)N(C(C)=O)c1ccccc1-2 (stereo not drawn)	-5.0	1.1	7.1	-1.0	·	-10.5
O=C(COc1ccccc1Cc1ccccc1)NCCCN1CCOCC1	-17.9	·	16.4	·	21.3	-16.6
SMILES	Mcl1 Bid PPI	Arbovirus anti	Mcl1 Noxa PPI	Bim-Mcl-1	Calb biofilm kill	m-calpain inh
Cc1ccc2c(c1)NC(=O)c1cccnc1N2	-76.0	-5.1	76.9*	-2.0	·	10.8
Cc1cc(N=Cc2c(O)ccc3cc(Br)ccc23)no1	-23.2	55.2*	83.9*	1.0	6.0	-26.3
CCc1ccc(CC2S/C(=C(\C#N)C(C)=O)NC2=O)cc1 (stereo not drawn)	19.1	32.5*	13.5	-3.0	·	10.0
COc1cc2c(cc1OC)CN(Cc1cc(OC)c(O)c(OC)c1)CC2	-35.7	11.6	10.7	0.0	19.0	9.3
CC1(C)C(=O)Nc2ccccc2N1C(=O)COc1cccnc1[N+](=O)[O-]	-48.7	-8.3	6.7	0.0	-6.8	13.4
COc1ccccc1N1CCN(C(=O)c2ccc3nc(-c4ccco4)c(-c4ccco4)nc3c2)CC1	-44.8	-18.3	63.1*	-5.0	15.8	-158.3
O=C(NCCO)c1ccc2nc(-c3ccco3)c(-c3ccco3)nc2c1	-28.0	5.1	92.2*	14.0	·	-263.0
CCSC1=NC2(CCCCC2)Nc2sc3c(c21)CCCC3	74.4*	-8.5	19.6	3.0	·	-7.6
Cc1cccc(N2C(S)=C(C#N)C(=O)NC2c2ccco2)c1 (stereo not drawn)	-20.5	-10.2	29.1	-1.0	15.2	-77.2
Cc1ccc(C(=O)n2c(-c3ccccc3)cnc2SCC(=O)Nc2ccc(C)cc2C)cc1	-30.5	-1.6	-6.7	-6.0	15.2	1.9
COc1ccc(C2C(C#N)=C(N)OC3=C2C(=O)CCC3)c(OC)c1OC (stereo not drawn)	-95.8	4.1	16.2	0.0	·	10.4
CCC(=O)NC(=S)Nc1ccc(NC(=O)c2cc3ccccc3o2)c(OC)c1	63.5*	3.1	30.9	-2.0	25.0	-84.1
COc1cccc(C(=O)N(Cc2ccccc2)Cc2cc3cc4c(cc3[nH]c2=O)OCCO4)c1	-17.1	-16.4	10.5	-1.0	·	-19.3
CCCc1[nH]nc2c1C1(C(=O)N(C(C)C)c3ccccc31)C(C#N)=C(N)O2 (stereo not drawn)	2.0	-1.0	-8.8	0.0	·	-24.1
CCN(CC(=O)Nc1ccc2c(c1)OCCO2)S(=O)(=O)c1cccs1	64.3*	0.9	3.8	-3.0	·	4.7
Cc1cc2c(C)cc(=O)[nH]c2cc1NC(=O)CCl	4.7	·	24.6	·	4.2	-7.9
C=CCNc1nc2ccccc2nc1NS(=O)(=O)c1cccs1	0.6	5.5	-6.4	3.0	·	-53.3
O=[N+]([O-])c1ccc(NC(=S)NCCc2ccc(F)cc2)cc1	5.6	-29.0	51.5*	-16.0	11.8	8.9
CC(C)N(Cc1nc(-c2ccccc2)no1)C(=O)c1ccc(Cl)cc1	16.9	-6.0	-1.9	-3.0	·	21.1
COc1cc(NC(=O)C2CCN(S(=O)(=O)c3cccc4nonc34)CC2)cc(OC)c1	81.1*	8.7	10.1	3.0	·	-20.0
COc1ccc(Cl)cc1NC(=O)CN(C1CCCCC1)S(C)(=O)=O	33.4	0.8	68.4*	-1.0	·	12.0
CCOc1ccccc1CNCCOC	-15.2	5.0	12.2	-3.0	9.0	5.5
Cc1oc2c(O)c(O)ccc2c(=O)c1-c1ccccc1	-37.6	-3.0	71.0*	·	14.6	6.5
O=C1c2ccccc2C(=O)N1CCCCCc1nc(-c2ccccc2)no1	1.3	-2.8	17.9	0.0	·	64.2*
C=C1C(=O)[C@@]23[C@H](O)C[C@@H]4C(C)(C)CC[C@H](O)[C@@]4(C)[C@@H]2CC[C@@H]1[C@H]3O	0.8	-37.3	4.5	0.0	8.3	-20.3
